TPT1 inhibitor – C. albicans TPT1 enzyme inhibition; inhibition, % at 5 µM; recombinant caTPT1, FP RNA substrate dephosphorylation; 300,000 tested, 0.81% active;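 active means inhibition above the mean of all tested compounds plus 3 SD, set per screening campaign, cut at about 24% in these data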
CSN deneddyl inh – inhibitors of human CSN-mediated cullin deneddylation | Q92905 | Purified CSN, SCF-Nedd8-OG deneddylation, fluorescence polarization | inhibition, % at 12.5 µM | 360,000 tested, 0.38% active | AID 651999;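 active means pattern-corrected inhibition above about 35%, with an unprinted fluorescence ratio check between 0.5 and 1.5, limit read from the data, passing the limit was not always enough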
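Detection – fluorescence polarization · System – HEK293T-derived human Csn5 enzyme · Controls – substrate-only high control, full reaction low control · Timing – 90 min, room temperature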
IDE cell activ – boosts human insulin-degrading enzyme activity in HEK cells. P14735. FAbeta-B cleavage, fluorescence polarization; 0% vehicle, 100% cell-free pure enzyme wells. activation, % at 5.96 µM. 340,000 tested, 0.073% active. AID 493087;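 active means activation above the mean of all tested compounds plus 3 SD, set per screening campaign, cut at about 17% in these data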
Target sequence (P14735 whole entry, looked up): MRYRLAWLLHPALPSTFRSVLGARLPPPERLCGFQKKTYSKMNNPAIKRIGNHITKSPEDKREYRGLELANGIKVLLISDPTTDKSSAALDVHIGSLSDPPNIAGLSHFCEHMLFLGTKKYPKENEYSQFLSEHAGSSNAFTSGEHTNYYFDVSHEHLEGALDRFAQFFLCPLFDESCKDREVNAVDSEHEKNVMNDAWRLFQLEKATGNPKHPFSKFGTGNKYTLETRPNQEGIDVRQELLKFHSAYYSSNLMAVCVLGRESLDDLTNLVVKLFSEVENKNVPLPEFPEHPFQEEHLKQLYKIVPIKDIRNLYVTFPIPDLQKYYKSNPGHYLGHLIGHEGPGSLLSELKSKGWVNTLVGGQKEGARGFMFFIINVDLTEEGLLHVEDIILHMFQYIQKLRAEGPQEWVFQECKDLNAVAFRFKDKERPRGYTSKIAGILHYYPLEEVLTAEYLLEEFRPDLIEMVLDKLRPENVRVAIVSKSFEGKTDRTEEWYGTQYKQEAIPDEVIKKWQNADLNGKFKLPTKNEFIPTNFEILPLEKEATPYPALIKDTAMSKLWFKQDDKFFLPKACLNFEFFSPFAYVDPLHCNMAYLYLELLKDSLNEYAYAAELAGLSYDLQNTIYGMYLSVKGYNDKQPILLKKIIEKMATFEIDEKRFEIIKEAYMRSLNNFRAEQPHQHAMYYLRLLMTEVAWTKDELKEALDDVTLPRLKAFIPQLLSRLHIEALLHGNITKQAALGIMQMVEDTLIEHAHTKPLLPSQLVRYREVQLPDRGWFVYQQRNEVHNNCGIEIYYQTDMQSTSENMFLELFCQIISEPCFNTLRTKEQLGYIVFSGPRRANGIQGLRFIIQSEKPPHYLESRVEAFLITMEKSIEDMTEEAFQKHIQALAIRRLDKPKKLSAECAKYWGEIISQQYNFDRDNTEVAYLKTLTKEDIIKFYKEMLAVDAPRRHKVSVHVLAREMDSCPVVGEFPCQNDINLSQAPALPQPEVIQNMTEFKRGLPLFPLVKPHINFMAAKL
HNF4A DNA FP – change in binding of human HNF4 alpha to DNA | 360,000 tested, 0.3% active | activity change, % at 10 µM | HNF4a-FITC DNA binding, fluorescence polarization, 1 h | P41235; in the data active means activity change above about 30%, passing the limit was not always enough
IDE inh – inhibitors of human insulin-degrading enzyme in cells. inhibition, % at 5.59 µM. 320,000 tested, 0.41% active. HEK cells, FAbetaB cleavage, fluorescence polarization. P14735. AID 434962;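 active means percent inhibition above the average of all tested compounds plus 3 SD, set per screening campaign, cut at about 16% in these data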;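 further: IDE supplied by intact live HEK cells; FP after avidin binding of uncleaved biotin substrate so inhibition keeps polarization high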
IDE inh confirm – cellular human IDE inhibition, confirmation | shares compounds with IDE inh | HEK cells, FAbetaB cleavage, fluorescence polarization | inhibition, % at 5.59 µM | 1,200 tested, 51% active;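 active means mean inhibition across triplicate wells above the cutoff set by the earlier primary insulin-degrading enzyme screen, cut at about 16% in these data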
HEK293 tox – HEK cell cytotoxicity, counter-screen for IDE inhibitors; inhibition, % at 5.59 µM; shares compounds with IDE inh; HEK293 cytotoxicity, ATP luminescence; 1,200 tested, 28% active; in the data active means inhibition above about 22%
Numbers stand for hits; . = inactive; / = no result given. An excerpt weighted towards active compounds, which were near 1.4% of everything screened.

SMILES	TPT1 inhibitor	CSN deneddyl inh	IDE cell activ	HNF4A DNA FP	IDE inh	IDE inh confirm	HEK293 tox
CCCCn1c(SCC(=O)N2CCN(c3ccccc3)CC2)nc2ccsc2c1=O	.	.	.	.	21	.	.
CCOC(=O)N1CCN(c2ccnc3cc(Cl)ccc23)CC1	.	.	.	.	37	20	.
N#C/C(=C\c1ccccc1)C(=O)NC(=O)Oc1ccccc1	.	.	.	.	.	/	/
CC(=O)c1ccc2c3c(cccc13)C(=O)N(c1c(C)nn(C)c1C)C2=O	.	.	.	.	.	/	/
COc1ccc(C2=Nc3ccccc3N(C(=O)c3ccncc3)C2C(=O)NC(C)C)cc1 (stereo not drawn)	/	.	/	.	/	/	/
O=C1CC(C(=O)O)C(c2ccccc2)c2ccccc21 (stereo not drawn)	/	.	.	.	/	/	/
Cc1[nH]n(-c2ccccc2)c(=S)c1C=Nc1cccc([N+](=O)[O-])c1	.	.	.	.	25	.	.
NNC(=O)/C(=C\c1ccc(Br)cc1)NC(=O)c1cccs1	.	.	.	.	17	.	.
N#CC1=C(N)SC(N)=C(C#N)C1c1ccc(C(F)(F)F)cc1	.	/	/	/	.	/	/
Cc1cccc(C(=O)NCC(c2ccc(F)cc2)N2CCOCC2)c1 (stereo not drawn)	.	.	.	.	16.3	.	.
O=C1/C(=C/C=C/c2ccccc2)Oc2c1ccc(O)c2CN1CCN(CCO)CC1	.	.	.	.	.	/	/
COc1cc(/C=C2\C(=O)N(C)C(=S)N2C)ccc1O	.	.	.	.	19	31	.
O=S(=O)(NC1CC1)c1ccc(S(=O)(=O)N2CCc3ccccc32)cc1	.	.	.	.	.	/	/
CCOC(=O)C1CCCN(C2=NC(=O)/C(=C/c3ccc(O)c(OC)c3)S2)C1 (stereo not drawn)	.	.	.	.	25	75	.
CCOC(=O)Cc1csc(-n2sc3ccccc3c2=O)n1	.	.	.	.	16.5	.	28.1
CC(=O)N1c2ccc(S(=O)(=O)N3CCC(C(=O)N4CCN(c5ccc(Cl)cc5)CC4)CC3)cc2CC1C (stereo not drawn)	.	.	.	.	20	.	38
COc1ccc(C(=O)/C=C/c2cc(OC)c(O)c(OC)c2)c(F)c1	.	.	.	.	52	87	43
O=C(CSc1ncccc1C(=O)O)c1ccc2ccccc2c1	.	.	.	.	.	/	/
CCc1ccc(C(=O)/C=C2\Sc3ccccc3NC2=O)cc1	.	.	.	.	18.4	.	.
C(=N\Nc1nc(-c2ccccc2)cs1)/c1ccncc1	.	.	.	.	.	/	/
Cc1ccc(F)cc1CNC(=O)C1CCC(=O)N(CCCN2CCCC2=O)C1 (stereo not drawn)	.	.	.	.	.	/	/
COC(=O)C1=CN(c2ccc(OC)cc2OC)C(N)=C(C#N)C1c1cccc([N+](=O)[O-])c1 (stereo not drawn)	/	.	/	.	/	/	/
Cc1cc2cc(C(c3nnnn3Cc3ccccc3)N3CCc4ccccc43)c(=O)[nH]c2cc1C (stereo not drawn)	.	.	.	.	16	.	.
COC(=O)[C@@]12C[C@@H](CC(=O)NCC3CCCCC3)C(=O)N(Cc3cccc4ccccc34)C1=CCC(C)(C)C2	/	.	/	.	/	/	/
CCN=C1S/C(=C\c2cn(CC)c3ccccc23)C(=O)N1CC	.	.	.	.	.	/	/
SMILES	TPT1 inhibitor	CSN deneddyl inh	IDE cell activ	HNF4A DNA FP	IDE inh	IDE inh confirm	HEK293 tox
COC(=O)[C@]12CCCCC=C1N(CCc1ccc(OC)c(OC)c1)C(=O)[C@H](CC(=O)NCCc1ccccc1OC)C2	/	.	/	.	/	/	/
Cc1cc(C)c2oc(C(=O)Nc3ccc(S(=O)(=O)Nc4nccs4)cc3)cc(=O)c2c1	.	.	.	.	22	.	.
CCOC(=O)C1(C)CCN1C(=O)Cc1ccc(OC)cc1 (stereo not drawn)	/	.	/	.	/	/	/
CCOC(=O)Cc1csc(SCn2nnc3ccccc3c2=O)n1	.	.	.	.	.	/	/
CC(C)(C)c1ccc(C(O)c2ncc(-c3ccc(F)cc3)[nH]2)cc1 (stereo not drawn)	/	.	/	.	/	/	/
CC(C)CC(=O)NC(c1cccs1)c1ccc2cccnc2c1O (stereo not drawn)	.	.	.	.	17	.	106
Cc1c(C(=O)NCc2ccccc2C(F)(F)F)sc(=O)n1Cc1ccc(F)cc1	/	.	/	.	/	/	/
COC(=O)c1c(NS(=O)(=O)c2cccs2)sc2c1CCCC2	.	.	.	.	18	.	.
Cc1ccc(S(=O)(=O)N2C[C@H]3C(=O)C[C@@H](c4ccccc4C)N(S(=O)(=O)c4ccc(C)cc4)[C@H]3C[C@H]2c2ccccc2)cc1	/	.	/	.	/	/	/
COc1ccc(/C=C2\SC(=S)N(C(Cc3ccccc3)C(=O)O)C2=O)cc1 (stereo not drawn)	/	.	.	.	/	/	/
O=C(NCCN1CCOCC1)c1cccc(NS(=O)(=O)c2ccc(Br)cc2)c1	.	.	.	.	.	/	/
COc1cc(/C=C/C(=O)c2ccc(NS(=O)(=O)c3ccc(C)cc3)cc2)cc(OC)c1O	.	.	.	.	26.6	55.9	44.7
O=C1CSC(=S)N1CC1CCCO1 (stereo not drawn)	.	.	.	.	18	.	.
Cc1ccc2[nH]c(=O)c(C(c3nnnn3Cc3ccccc3)N3CCc4ccccc43)cc2c1 (stereo not drawn)	.	.	.	.	.	/	/
CC1CCN(CCc2nc3cc(NC(=O)NC4CCCCC4)ccc3n2C)CC1	.	.	.	.	19.2	.	.
CCOC(=O)C1=C(C)N(c2ccc(OC)cc2)C(=O)/C1=C\c1ccc(O)c(OCC)c1	.	.	.	.	.	/	/
Cc1ccc(S(=O)(=O)Nc2cc(C(C(=O)OC(C)C)C(=O)C(F)(F)F)c(O)c3ccccc23)c(C)c1 (stereo not drawn)	.	.	.	.	21.5	.	.
C/C(=C\C(=O)c1c(O)cc(C)oc1=O)N(C)C	.	.	/	.	.	/	/
Cc1ccc(C2=CC(c3ccc(N(C)C)cc3)n3nnnc3N2)cc1 (stereo not drawn)	.	.	.	.	41	42	.
O=C(/C=C/c1ccc(F)cc1)N1CCCN(C(=O)/C=C/c2ccc(F)cc2)CC1	.	.	.	.	24	.	.
Cc1cc(SCC(=O)NC2CC2)nc2ccccc12	/	.	.	.	.	/	/
CC1=CSC2=NC(=O)/C(=C\c3cccn3-c3ccccc3)C(=N)N12	.	.	.	.	.	/	/
O=C(NC1CCCC1)C(C1CC1)n1c(-c2ccccn2)nc2ccccc21 (stereo not drawn)	/	.	/	.	/	/	/
COCCn1c(N)c(C#N)c2nc3ccccc3nc21	.	.	.	.	.	/	/
CCOc1cccc(C(=O)Nc2nc(-c3ccc(S(=O)(=O)N4CCOCC4)cc3)cs2)c1	.	.	.	.	23	.	38

Screening results as filed in PubChem BioAssay.
